pIC50: −log10 of the molar value.
Tests used:
[1] = Inhibition of human ENaC in HBE cells by short-circuit current technique; format: cell-based
[2] = Thermodynamic solubility of the compound at pH 4 after 24 hrs of post-equilibriation by shake-flask method; format: physicochemical; conditions: buffer, read-out: Therm_solubility
[3] = Thermodynamic solubility of the compound at pH 6.8 after 24 hrs of post-equilibriation by shake-flask method; format: physicochemical; conditions: buffer, read-out: Therm_solubility
[4] = Thermodynamic solubility of the compound at pH 1 after 24 hrs of post-equilibriation by shake-flask method; format: physicochemical; conditions: buffer, read-out: Therm_solubility
[5] = Thermodynamic solubility of the compound at pH 9 after 24 hrs of post-equilibriation by shake-flask method; format: physicochemical; conditions: buffer, read-out: Therm_solubility
Homo sapiens = organism: Homo sapiens; experiment: Ratio of amiloride IC50 to compound IC50 for human ENaC
[6] = Inhibition of guinea pig ENaCbeta1/gamma1 expressed in FRT cells by short-circuit current technique; format: cell-based; conditions: Cavia porcellus
Outline: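 Fischer rat thyroid cells transiently infected with guinea-pig ENaC were used to measure channel blockade, and the value is reported as an IC50.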

Cavia porcellus = experiment: Blockade of tracheal potential difference in it dosed Dunkin Hartley guinea pig at 1hr; format: functional; conditions: Trachea
HBE = experiment: Inhibition of human ENaC in HBE cells at 30 uM by short-circuit current technique; format: cell-based
[7] = Permeability from basal to apical side of human Caco2 cells; format: ADME, cell-based; conditions: Caco-2, read-out: permeability
[8] = Permeability from apical to basal side of human Caco2 cells; format: ADME, cell-based; conditions: Caco-2, read-out: permeability
[9] = target: T1, Voltage-gated inwardly rectifying potassium channel KCNH2 (Homo sapiens, UniProt Q12809); experiment: Binding affinity to human ERG channel
[10] = target: T1, Voltage-gated inwardly rectifying potassium channel KCNH2; experiment: Inhibition of human ERG channel by patch clamp assay

T1 sequence (Q12809 whole entry): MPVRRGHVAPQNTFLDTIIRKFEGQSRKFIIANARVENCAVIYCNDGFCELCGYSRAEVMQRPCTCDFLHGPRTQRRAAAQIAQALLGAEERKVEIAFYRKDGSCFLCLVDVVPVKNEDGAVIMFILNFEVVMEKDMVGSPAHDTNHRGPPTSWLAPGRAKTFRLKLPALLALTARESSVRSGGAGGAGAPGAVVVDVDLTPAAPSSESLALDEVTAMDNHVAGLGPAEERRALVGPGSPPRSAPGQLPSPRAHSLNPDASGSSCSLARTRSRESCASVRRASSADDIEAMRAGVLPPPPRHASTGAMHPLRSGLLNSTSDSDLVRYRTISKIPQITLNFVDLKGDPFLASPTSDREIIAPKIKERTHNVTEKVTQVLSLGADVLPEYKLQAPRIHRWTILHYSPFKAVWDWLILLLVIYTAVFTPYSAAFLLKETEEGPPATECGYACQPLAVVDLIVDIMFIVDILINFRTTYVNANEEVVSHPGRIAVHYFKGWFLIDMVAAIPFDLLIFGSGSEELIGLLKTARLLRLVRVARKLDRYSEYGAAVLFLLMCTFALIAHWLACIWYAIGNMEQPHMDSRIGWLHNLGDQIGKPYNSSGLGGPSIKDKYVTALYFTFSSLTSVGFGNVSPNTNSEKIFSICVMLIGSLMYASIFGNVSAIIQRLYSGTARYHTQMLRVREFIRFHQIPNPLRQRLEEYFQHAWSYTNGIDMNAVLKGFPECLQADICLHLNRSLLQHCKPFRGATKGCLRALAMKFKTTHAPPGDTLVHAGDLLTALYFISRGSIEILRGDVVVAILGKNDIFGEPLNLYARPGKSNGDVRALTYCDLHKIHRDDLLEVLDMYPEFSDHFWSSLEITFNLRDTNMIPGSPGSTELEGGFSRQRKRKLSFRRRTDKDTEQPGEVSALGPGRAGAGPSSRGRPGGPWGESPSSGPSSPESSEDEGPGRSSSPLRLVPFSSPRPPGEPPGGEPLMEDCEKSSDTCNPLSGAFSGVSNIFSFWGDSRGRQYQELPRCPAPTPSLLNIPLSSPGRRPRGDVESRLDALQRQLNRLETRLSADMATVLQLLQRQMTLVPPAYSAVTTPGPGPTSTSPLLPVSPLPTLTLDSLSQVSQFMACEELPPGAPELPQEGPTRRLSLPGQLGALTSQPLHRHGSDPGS

Compound	pIC50 [1]	further results
COc1ccc(CCC[N+](C)(CCCc2ccc(OC)cc2)CCNC(=O)c2nc(Cl)c(N)nc2N)cc1.[Br-]	7.89	solubility thermodynamic at 24 h [2]: 500 µg/mL; solubility thermodynamic at 24 h [3]: 900 µg/mL; solubility thermodynamic at 24 h [4]: 600 µg/mL; solubility thermodynamic at 24 h [5]: 1000 µg/mL; Ratio IC50 (Homo sapiens): 100
N=C(N)NC(=O)c1nc(Cl)c(N)nc1N [AMILORIDE]	6.66	pIC50 [6]: 6.27; ED50 (Cavia porcellus): 0.016 mg/kg
C[N+](C)(CCCCNC(=O)CCc1ccc(Cl)cc1)CCNC(=O)c1nc(Cl)c(N)nc1N	6.80	–
CN(C)CCCCNC(=O)c1nc(Cl)c(N)nc1N	–	inhibition (HBE): < 60%
N/C(=N\C(=O)c1nc(Cl)c(N)nc1N)NCc1ccccc1 [BENZAMIL]	7.70	–
C[N+](C)(CCCCNC(=O)c1ccc(Cl)cc1)CCNC(=O)c1nc(Cl)c(N)nc1N	6.29	–
C[N+](C)(CCCCNC(=O)CCc1ccc(OCc2ccccc2)cc1)CCNC(=O)c1nc(Cl)c(N)nc1N	7.10	–
COc1ccc(CCC[N+](CCCc2ccc(OC)cc2)(CCCc2ccc(OC)cc2)CCNC(=O)c2nc(Cl)c(N)nc2N)cc1	7.43	–
C[N+](C)(CCCCNC(=O)Cc1ccc(Cl)cc1)CCNC(=O)c1nc(Cl)c(N)nc1N	6.14	–
C[N+](C)(CCCCCNC(=O)c1ccc(Cl)cc1)CCNC(=O)c1nc(Cl)c(N)nc1N	6.12	–
Cc1ccc(CC(=O)NCCCC[N+](C)(C)CCNC(=O)c2nc(Cl)c(N)nc2N)cc1	6.12	–
C[N+](C)(CCCCNC(=O)Cc1ccccc1)CCNC(=O)c1nc(Cl)c(N)nc1N	6.02	–
C[N+](C)(CCCCNC(=O)CCc1ccccc1)CCNC(=O)c1nc(Cl)c(N)nc1N	6.04	–
C[N+](C)(CCCCNS(=O)(=O)c1ccc(Cl)cc1)CCNC(=O)c1nc(Cl)c(N)nc1N	6.60	–
C[N+](C)(CCCCNC(=O)Cc1ccc(OCc2ccccc2)cc1)CCNC(=O)c1nc(Cl)c(N)nc1N.[Br-]	7.22	Papp B→A [7]: 2.55 ×10⁻⁶ cm/s; pIC50 [9]: 6.48; Papp A→B [8]: 3.33 ×10⁻⁶ cm/s; pIC50 [10]: 4.97
C[N+](C)(CCCCCNS(=O)(=O)c1ccc(Cl)cc1)CCNC(=O)c1nc(Cl)c(N)nc1N	6.02	–
Cc1ccc(CCC(=O)NCCCC[N+](C)(C)CCNC(=O)c2nc(Cl)c(N)nc2N)cc1	6.23	–

Further lines, with some results ahead:

pIC50 [1]	Compound	further results
5.40	NCCNC(=O)c1nc(Cl)c(N)nc1N	–
< 4.52	CN(C)CCN(C)C(=O)c1nc(Cl)c(N)nc1N	–
4.76	CN(C)CCCNC(=O)c1nc(Cl)c(N)nc1N	–
5.78	C[N+](C)(CCNC(=O)c1ccc(Cl)cc1)CCNC(=O)c1nc(Cl)c(N)nc1N	–
6.54	C[N+](C)(CCCNS(=O)(=O)c1ccc(Cl)cc1)CCNC(=O)c1nc(Cl)c(N)nc1N	–
6.13	C[N+](C)(CCCNC(=O)c1ccc(Cl)cc1)CCNC(=O)c1nc(Cl)c(N)nc1N	–
5.24	C[N+](C)(C)CCNC(=O)c1nc(Cl)c(N)nc1N	–
6.06	Cc1ccc(C(=O)NCCCC[N+](C)(C)CCNC(=O)c2nc(Cl)c(N)nc2N)cc1	–
5.34	CNCCNC(=O)c1nc(Cl)c(N)nc1N	–
6.57	COc1ccc(CCC[N+](C)(C)CCNC(=O)c2nc(Cl)c(N)nc2N)cc1.[Br-]	solubility thermodynamic at 24 h [2]: 4900 µg/mL; pIC50 [6]: 6.74; solubility thermodynamic at 24 h [3]: 5000 µg/mL; Papp B→A [7]: 1.67 ×10⁻⁶ cm/s; ED50 (Cavia porcellus): 0.044 mg/kg; solubility thermodynamic at 24 h [4]: 4800 µg/mL; solubility thermodynamic at 24 h [5]: 4700 µg/mL; Papp A→B [8]: 0.93 ×10⁻⁶ cm/s
5.32	CN(C)CCNC(=O)c1nc(Cl)c(N)nc1N	–
5.91	C[N+](C)(CCCCNC(=O)c1ccccc1)CCNC(=O)c1nc(Cl)c(N)nc1N	–
5.95	C[N+](C)(CCNC(=O)c1nc(Cl)c(N)nc1N)CCNS(=O)(=O)c1ccc(Cl)cc1	–
